Experimental data from article PMC11931292 (Drug Design, Development and Therapy, 2025).

Key:
[1] = Pharmacokinetics study, single intravenous injection; format: in vivo, Sprague-Dawley (SD) rats; details: SD rats, single i.v. 10 mg/kg
How it was run: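 Male SD rats (180–220 g) were randomised to free drug or one of two nanoparticle formulations and anaesthetised with i.p. 2% sodium pentobarbital (3mg/100g). Each got a single i.v. dose of 10 mg/kg drug-equivalent. Blood was drawn by orbital bleeding at set times. Plasma was deproteinised with acetonitrile and centrifuged, and the supernatant was assayed by HPLC (C18, 30°C, 335 nm). Cmax, Tmax, t1/2, MRT and AUC0–∞ were derived.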

[2] = Organ toxicity: H&E histology and serum biochemistry; format: in vivo, SD rats; details: fourth day after injection
How it was run: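 On day 4 after injection, animals were euthanised. Heart, kidneys, liver, lungs and spleen were excised, rinsed in saline to remove blood, fixed in 4% paraformaldehyde for 72 h, and stained with hematoxylin and eosin.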

BCG within RAW264.7 = assay: Intracellular inhibition, CFU assay in infected RAW264.7 cells; format: cell-based; details: 0.047 μg/mL drug, 72 hours, BCG MOI 1
How it was run: (§1)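 RAW264.7 macrophages were seeded at 1×10⁶ cells/well in 12-well plates and infected at MOI 1, for 24 h with BCG or 4 h with H37Rv. Cells were exposed to 0.047 μg/mL free drug or nanoparticles with equivalent drug for 72 h, washed three times with PBS, and lysed 10 min in PBS with 0.03% SDS. Lysates were serially diluted in 7H9, plated on 7H11, and CFU counted after 21 days at 37°C (three replicates).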

In vitro drug release = format: physicochemical; details: within 9 hours
H37Rv within RAW264.7 = assay: Intracellular inhibition, CFU assay in infected RAW264.7 cells; format: cell-based, Mycobacterium tuberculosis; details: 0.047 μg/mL drug, 72 hours, H37Rv MOI 1
How it was run: as §1

CO[C@H]1/C=C/O[C@@]2(C)Oc3c(C)c(O)c4c(O)c(c(/C=N/N5CCN(C6CCCC6)CC5)c(O)c4c3C2=O)NC(=O)/C(C)=C\C=C\[C@H](C)[C@H](O)[C@@H](C)[C@@H](O)[C@@H](C)[C@H](OC(C)=O)[C@@H]1C [RPT, Rifapentine]
Time the drug persisted in the system [1]: 2 days | H&E histology of heart, spleen, liver, lungs and kidneys [2]: no discernible abnormalities | Intracellular antibacterial activity (CFU) (BCG within RAW264.7): exhibited inhibitory effects | Cumulative release (initial burst release) (In vitro drug release): approximately 90.73% | Intracellular antibacterial activity (CFU) (H37Rv within RAW264.7): exhibited inhibitory effects
